High-throughput results deposited in PubChem BioAssay by several laboratories.
This is a sample that favours compounds with a hit; in the whole collection about 1.9% have one here.
beta cell repl – inducers of beta-cell replication in MIN6 cells. MIN6 cells proliferation, ATPlite luminescence, 48 h; cells starved in 0.2% serum; 100% = growth in 10% serum. proliferation, % at 10 µM. 330,000 tested, 0.29% active;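 active means compounds whose signal lies at least 3.5 SD above the mean of all wells on their plate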;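 further: 0% = DMSO-treated cells in low-serum medium and 100% = 10% serum control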
Rev-erbA mod – modulates human Rev-erb alpha binding to DNA. P20393. Rev-erbα–FITC-DNA binding, fluorescence polarization, 90 min. activity, % at 10 µM. 370,000 tested, 0.79% active;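 active means activity above about 14%, limit read from the data; passing the limit was not always enough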;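 further: 0% = DMSO wells with 35 nM protein and 100% = DMSO wells with 750 nM protein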
Target sequence (P20393 whole entry, looked up): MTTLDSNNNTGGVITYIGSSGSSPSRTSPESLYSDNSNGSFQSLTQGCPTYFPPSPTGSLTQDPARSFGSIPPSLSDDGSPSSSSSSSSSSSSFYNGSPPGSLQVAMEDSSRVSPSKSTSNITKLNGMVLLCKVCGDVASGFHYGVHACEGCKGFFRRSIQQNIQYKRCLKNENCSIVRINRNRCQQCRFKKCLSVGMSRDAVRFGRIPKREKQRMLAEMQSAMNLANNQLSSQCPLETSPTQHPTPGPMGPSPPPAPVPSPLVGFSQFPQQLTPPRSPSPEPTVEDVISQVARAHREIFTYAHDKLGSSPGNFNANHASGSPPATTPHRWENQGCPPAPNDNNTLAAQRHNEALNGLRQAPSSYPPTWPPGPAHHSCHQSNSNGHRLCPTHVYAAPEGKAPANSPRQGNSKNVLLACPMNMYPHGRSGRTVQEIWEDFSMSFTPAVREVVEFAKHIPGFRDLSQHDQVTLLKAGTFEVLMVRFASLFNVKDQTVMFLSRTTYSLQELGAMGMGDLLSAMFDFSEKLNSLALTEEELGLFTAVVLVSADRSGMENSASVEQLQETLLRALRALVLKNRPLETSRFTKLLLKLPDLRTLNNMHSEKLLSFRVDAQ
PG9 binder – binds the HIV-1 gp120 antibody PG9; 360,000 tested, 0.43% active; AID 624416; inhibition, % at 6.7 µM; TR-FRET gp120-PG9 antibody binding; in the data active means inhibition above about 8.5%
Rce1 inh – yeast Ras-converting enzyme inhibition | Q03530 | yeast membranes, quenched prenylated peptide cleavage fluorescence | calls only | 290,000 tested, 0.27% active | AID 2563;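 active means fall in fluorescence gain of 50% or more versus controls, with final raw signal at or below 3038400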;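 further: plate controls were neutral control wells for no effect and wells lacking membranes for full effect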
UCH37 inh – inhibitors of human deubiquitinating enzyme UCH37; Q9Y5K5; purified proteasome/UCH37, Ub-AMC cleavage fluorescence; inhibition, % (concentration not given with the values); 330,000 tested, 0.33% active; AID 588478;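 active means mean inhibition over replicate wells above about 20%, limit read from the data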;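 further: 0% = compound-free wells with enzyme and 100% = wells lacking proteasome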
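System: Proteasome-associated human UCH37 deubiquitinase; Input: 0.15 nM proteasome in added enzyme buffer; Also added: Ub-AMC substrate from 1 µM stock; Incubation: 30 min compound-proteasome preincubation then 25 min substrate reaction, room temperature; Detection: fluorescence, ex 355 nm, em 460 nm; Read-out: % inhibition of Ub-AMC cleavage fluorescence; Benchmarks: no-proteasome and no-compound wells.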
Yeast superoxide – yeast age-related superoxide inhibition as caloric restriction mimetic; 330,000 tested, 0.18% active; superoxide response (% of plate mean), % at 10 µM; S. cerevisiae aged cells, superoxide DHE fluorescence; hits give low values;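 active means superoxide response under a set limit, about three screen SD below normal, cut at about 65% in these data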;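 further: yeast aged for seven days with compound at 30 °C before DHE staining; 100% = average MFI of all compound-treated wells on the plate with controls excluded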
Superoxide pick – confirmation of caloric restriction mimetics inhibiting yeast age-related superoxide; shares compounds with Yeast superoxide; 850 tested, 1% active; S. cerevisiae aging, superoxide DHE fluorescence; hits give low values; superoxide response (% of plate), % at 10 µM;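 active means superoxide signal below 65% of the plate average of sample wells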;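 further: cells aged with compound for 7 days at 30 degrees C before staining; 100% equals mean DHE fluorescence of all compound wells on the plate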
DHE counter – compound alters DHE oxidation or fluorescence in yeast; shares compounds with Yeast superoxide; S. cerevisiae BY4741, flow cytometry; hits give low values; fluorescence response, % at 10 µM; 850 tested, under 10 active; AID 435000;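 active means fluorescence response below 15%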;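 further: percent of the mean fluorescence averaged over all compound wells on the plate; lower means stronger quenching of DHE signal or ROS scavenging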
UCH37 confirm – UCH37 Ub-AMC cleavage inhibition, confirmed | shares compounds with UCH37 inh | Proteasome-bound UCH37, Ub-AMC cleavage fluorescence | inhibition, % at 20 µM | 480 tested, 27% active | AID 624100;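 active means average inhibition over replicates above about 50%, so the earlier screening hit is confirmed, limit read from the data; inactive means the rest, counted as false positives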;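 further: based on cleavage rate fitted by regression over a 30 min kinetic read; 0% = proteasome plus Ub-AMC and 100% = Ub-AMC without proteasome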
PG9 binder conf – PG9 antibody binding, confirmed; shares compounds with PG9 binder; TR-FRET PG9 antibody binding, biochemical; inhibition, % at 6.7 µM; 1,500 tested, 90% active; AID 651571; in the data active means inhibition above about 9%
PGV04 counter – binds control antibody PGV04 in PG9 binder counter-screen; shares compounds with PG9 binder; TR-FRET PGV04 antibody-gp120 binding, biochemical; inhibition, % at 6.7 µM; 1,500 tested, 95% active; AID 651604; in the data active means inhibition above about 9.5%
NR1D1 mod conf – confirmation of modulators of human Rev-erb alpha DNA binding. 3,000 tested, 61% active. activation, % at 25 µM. shares compounds with Rev-erbA mod. Rev-erb alpha FITC-DNA binding, fluorescence polarization, 90 min;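 active means activation at or above a set limit, or at least 3 SD above the negative control mean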;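 further: 0% = 35 nM protein with DMSO and 100% = 750 nM protein high control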
RORg DNA counter – counter-screen for Rev-erb alpha modulators: RORgamma DNA binding | AID 1259320 | purified RORgamma protein-FITC-DNA binding, fluorescence polarization | shares compounds with Rev-erbA mod | 910 tested, 8% active | IC50, µM;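 active means Compounds whose fitted half-maximal concentration for disrupting protein-DNA binding is below 10 micromolar; the record names Rev-erb in its text, so the target is in doubt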
* marks the source's active call; other numbers are inactive results; i = inactive; x = no result given; + = active, no number.

SMILES | beta cell repl | Rev-erbA mod | PG9 binder | Rce1 inh | UCH37 inh | Yeast superoxide | Superoxide pick | DHE counter | others
Cc1cccc(Cl)c1NC(=S)NN | -2 | 2 | -3 | i | 0 | 87 | x | x
CCN(CC)Cc1cc(NC2=NS(=O)(=O)c3ccccc32)ccc1OC(=O)c1ccccc1 | 0 | -6 | -1 | i | 8 | 63* | 103 | 109
COc1ccc(C(=O)c2ccccc2)c2c(O)ccc(C(=O)c3ccccc3)c12 | -7 | -5 | 1 | i | 41* | 102 | x | x | UCH37 confirm=-7
CCOC(=O)c1cnc2c(C)cccc2c1NCCc1ccc(OC)c(OC)c1 | 3 | -3 | 1 | i | -4 | 96 | x | x
Cc1ccc(C=NNC(=O)c2nnn(-c3nonc3N)c2C)o1 | x | x | x | x | -2 | x | x | x
CCOC(=O)c1cnc2cc(-c3ccc(Br)cc3)nn2c1C | -3 | 18* | 9.4* | i | -39 | 96 | 114 | 114 | PG9 binder conf=6;PGV04 counter=7;NR1D1 mod conf=10
Cc1ccc(C(=O)Nc2cccc(NC(=O)c3ccc(C)c([N+](=O)[O-])c3)n2)cc1[N+](=O)[O-] | -2 | -6 | -2 | i | 4 | 61* | 94 | 104
O=C(NNc1nc(=O)c2cccnc2s1)c1ccccc1O | -6 | 3 | -1 | i | 13 | 50* | 99 | 112
N#CCc1nn(-c2ccccc2)c2ncnc(N)c12 | 2 | 4 | 0 | i | x | 88 | 102 | 103
Cn1nc(-c2ccccn2)nc2c(=O)n(C)c(=O)nc1-2 | -8 | -28 | -4 | i | 97* | 114 | x | x | UCH37 confirm=100*
CCC(C)(C)c1ccc(OCCCC[n+]2cccc(C)c2)c(C(C)(C)CC)c1 | x | 33* | -3 | + | 10 | x | 121 | 107 | NR1D1 mod conf=44*;RORg DNA counter=>40
CCCn1nnc(NC(=O)c2ccc(Cl)cc2Cl)n1 | -2 | 0 | -1 | i | 1 | 95 | x | x
CC(C)Nc1ncnc2c1cnn2-c1ccccc1 | -4 | -2 | -1 | i | 3 | 103 | 108 | 89
Oc1ccc2ccccc2c1C=NC12CN3CCN(CN(C3)C1)C2 | -1 | -3 | -1 | x | 74* | 119 | x | x | UCH37 confirm=72*
COc1cc(OC)c([N+](=O)[O-])cc1C=NNC(=O)c1ccncc1 | x | x | x | x | 44* | x | x | x | UCH37 confirm=15
Cc1ccc(C(=O)NN=Cc2nc3ccccc3n2C)cc1 | x | x | x | x | -77 | x | x | x
COc1cc(C=NNc2ccc(C)cc2)cc(Br)c1O | x | x | x | x | 2 | x | x | x
O=C(CN1CCN(S(=O)(=O)c2ccc(Br)cc2)CC1)NN=Cc1ccccc1C(=O)O | x | x | x | x | 5 | x | x | x
N#Cc1ccc(Cl)cc1NC(=O)CNCc1cccs1 | 0 | -3 | -1 | i | -1 | 63* | 96 | 93
CCOc1ccc(C(=O)NCCC2=CCCCC2)cc1OCC | -1 | -1 | 0 | i | 32* | 76 | x | x | UCH37 confirm=35
CC(=O)NC12CC3CC(C1)CC(C(=O)Nc1c(C)n(C)n(-c4ccccc4)c1=O)(C3)C2 | 1 | -3 | 1 | i | 0 | 62* | 97 | 108
COC(=O)C(c1ccccc1)C(CC(=O)c1ccccc1)c1ccccc1 (centres undefined) | x | 4 | -1 | x | x | x | x | x
O=C1CCCN1S(=O)(=O)c1ccccc1 | 2 | -4 | -3 | i | x | 91 | 115 | 108
Nc1nnn(CC(=O)NN=Cc2cccc3ccccc23)n1 | x | x | x | x | 4 | x | x | x
NC1=C(c2ccccc2)C(=O)NC1=O | -1 | 1 | -2 | i | 0 | 37* | 99 | 106
SMILES | beta cell repl | Rev-erbA mod | PG9 binder | Rce1 inh | UCH37 inh | Yeast superoxide | Superoxide pick | DHE counter | others
COc1ccccc1NN=C1COC(C)(C)CC1=O | x | x | x | x | 8 | x | x | x
CCCN(CCC)CC(O)Cn1c2ccccc2c2ccccc21 (centres undefined) | -4 | 0 | 2 | i | 2 | 80 | 97 | 94
Cc1cc(SCC(=O)NC2(C#N)CCCCC2)nc2c(C)cccc12 | 9 | -2 | 23* | x | 2 | 64* | 99 | 103 | PG9 binder conf=31*;PGV04 counter=37*
O=C(Nc1ccccc1)c1cc(S(=O)(=O)N2CCOCC2)cs1 | 1 | -3 | 0 | i | 2 | 89 | x | x
O=C(NN=Cc1ccc(F)cc1)c1ccncc1 | x | x | x | x | 4 | x | x | x
COc1ccccc1C(=O)N1CCN(c2cccc(Cl)c2)CC1 | -1 | 1 | 0 | i | 1 | 95 | 80 | 97
COc1ccc(C2C(C(=O)N3CCOCC3)=C(C)NC3=C2C(=O)CC(C)(C)C3)c(OC)c1 (centres undefined) | -4 | 0 | -2 | i | -404 | 117 | x | x
COc1ccc(-c2csc3nc[nH]c(=O)c23)cc1OC | 2 | 0 | -1 | i | 0 | 104 | x | x
CCCCN(C)S(=O)(=O)c1ccc(C(=O)Nc2nnc(C3=COCCO3)o2)cc1 | -2 | 2 | 0 | i | 2 | 118 | 99 | 110
O=C1C(Cl)=C(Nc2ccc3cn[nH]c3c2)C(=O)c2ccccc21 | x | 12 | -13 | i | 46* | 143 | x | x | UCH37 confirm=13
CCN(CC)S(=O)(=O)c1ccc(N2CCCC2)c(NC(=O)Cc2cc(OC)c(OC)c(OC)c2)c1 | -1 | -3 | -4 | i | 3 | 102 | 108 | 102
Cc1[nH][nH]c(=O)c1C(c1ccc(-c2ccc(Cl)c(Cl)c2)o1)c1c(C)[nH][nH]c1=O | -5 | -1 | -3 | i | 42* | 109 | x | x | UCH37 confirm=27
COc1cccc(OC)c1NC(=O)Cn1nc(-c2ccc3c(c2)OCCO3)ccc1=O | -3 | 4 | 1 | i | 8 | 91 | x | x
Cc1[nH]n(-c2ccccc2)c(=O)c1C(C[N+](=O)[O-])c1ccccc1Cl (centres undefined) | -4 | -5 | -3 | i | 30* | 110 | x | x | UCH37 confirm=1
CC(C)(C)c1ccc(C=NNC(=O)C[n+]2ccccc2)cc1 | x | x | x | x | 2 | x | x | x
CN(C)c1ccc(C(C(=O)NC2CCCCC2)N(Cc2ccco2)C(=O)c2snc(C(N)=O)c2N)cc1 (centres undefined) | -3 | -6 | -2 | i | 68* | 91 | x | x | UCH37 confirm=-21
